# Experimental data pooled from the literature.
# Compare with care: the assays were run in different laboratories.
# Target: Receptor tyrosine-protein kinase erbB-4 (ERBB4, Homo sapiens, UniProt Q15303)
Compound,effect on,method,tested at,remaining binding [%]
COc1cnc(Nc2cccc(S(N)(=O)=O)c2)nc1N1CCN(c2ccccc2)C(=O)C1,binding,competition with immobilised ligand,1 µM,100
Cc1cnn2ncc(-c3ccnc(N(C)C)n3)c2c1,binding,,1 µM,65
COc1ncc2cc3ccccc3nc2c1C#N,cell-free assay,competition with immobilised ligand,5 µM,96
CC1CCCN1c1nccc(-c2cnn3ncccc23)n1 (stereo not shown),binding,,1 µM,98
CNC(=O)[C@@H]1CC[C@@H](n2c(-c3ccc4cnccc4c3)nc3ccc(C(=O)NCc4cccc(C(N)=O)c4)cc32)C1,binding,competition with immobilised ligand,1 µM,100
O=C(NCCCN1CCOCC1)c1ccc(Nc2nccc(-c3cc4ccccc4s3)n2)cc1,binding,competition with immobilised ligand,1 µM,86
COc1cccc(CNC(=O)c2nc3scc(COCc4ccc(C(=O)O)cc4)c3c(=O)[nH]2)c1,cell-free assay,competition with immobilised ligand,1 µM,86.1
O=C(Nc1c[nH]nc1C(=O)NC1CCNCC1)c1cc(F)cc(F)c1,binding,competition with immobilised ligand,1 µM,100
N#Cc1ccccc1CSc1nnc2c(n1)[nH]c1ccccc12,binding,competition with immobilised ligand,10 µM,74
Nc1c(C(=O)NCc2ccc(C(=O)NCCCC3CCCCC3)cc2)cnn1-c1ccccc1,cell-free assay,competition with immobilised ligand,0.1 µM,89
CN(CCCC(F)(F)F)c1nccc(-c2cnn3ncccc23)n1,binding,,1 µM,72
Cc1noc([C@H]2C[C@@H](c3ccc(C(F)(F)F)cc3)CN(C(=O)N3CCS(=O)(=O)C3)C2)n1,cell-free assay,competition with immobilised ligand,1 µM,100
c1cnn2ncc(-c3ccnc(N4CCC45COC5)n3)c2c1,binding,,1 µM,76
N#CC1(c2ccccn2)CCN(Cc2cc(C(=O)N3CCCC3)c(=O)n3ccccc23)CC1,cell-free assay,competition with immobilised ligand,1 µM,85
O=C(c1ccc(Nc2nccc(-c3cc4ccccc4s3)n2)cc1)N1CCC(N2CCCC2)CC1,binding,competition with immobilised ligand,1 µM,93
C[C@H]1CCN(c2nccc(-c3cnn4ncccc34)n2)C1,binding,,1 µM,81
COc1ccc2c(c1)O[C@H](c1ccc(OC)c(OC)c1)C[C@@H]2NC(=O)C1(c2ccc3c(c2)OC(F)(F)O3)CC1,cell-free assay,competition with immobilised ligand,1 µM,94
CCN1CCN(Cc2ccc(C(=O)Nc3ccc(C)c(Oc4ccc5c(c4)CC(=O)N5)c3)cc2C(F)(F)F)CC1,binding,competition with immobilised ligand,1 µM,100
COc1ccc2c(O[C@@H]3C[C@H]4C(=O)N[C@]5(C(=O)O)CC5/C=C\CCCCC[C@H](NC(=O)OC5CCCC5)C(=O)N4C3)cc(-c3csc(NC(=O)C(C)C)n3)nc2c1C (stereo partly shown),cell-free assay,competition with immobilised ligand,1 µM,100
N[C@H]1CCN(c2nccc(-c3cnn4ncccc34)n2)C1,binding,,1 µM,84
CN(C)C(=O)Cn1cc(-c2nc(C3(c4ccc(-c5cnc(N)nc5)cc4)CC3)no2)cn1,cell-free assay,competition with immobilised ligand,1 µM,100
Cc1cnc(Nc2ccc(C(=O)N3CCC(N4CCCC4)CC3)cc2)nc1-c1cc2ccccc2s1,binding,competition with immobilised ligand,1 µM,84
